# Laboratory results reported in ChEMBL document CHEMBL1139981, “Novel heterocyclic thyromimetics. Part 2” (Bioorg Med Chem Lett, 2007).
# Key:
# Thyroid hormone receptor = molecular target: T1, Thyroid hormone receptor (Homo sapiens, UniProt P10827+P10828); experiment: Agonist activity at THR in HepG2 cells by whole cell assay; type: functional, cell-based
# T1 sequence (P10827 whole entry): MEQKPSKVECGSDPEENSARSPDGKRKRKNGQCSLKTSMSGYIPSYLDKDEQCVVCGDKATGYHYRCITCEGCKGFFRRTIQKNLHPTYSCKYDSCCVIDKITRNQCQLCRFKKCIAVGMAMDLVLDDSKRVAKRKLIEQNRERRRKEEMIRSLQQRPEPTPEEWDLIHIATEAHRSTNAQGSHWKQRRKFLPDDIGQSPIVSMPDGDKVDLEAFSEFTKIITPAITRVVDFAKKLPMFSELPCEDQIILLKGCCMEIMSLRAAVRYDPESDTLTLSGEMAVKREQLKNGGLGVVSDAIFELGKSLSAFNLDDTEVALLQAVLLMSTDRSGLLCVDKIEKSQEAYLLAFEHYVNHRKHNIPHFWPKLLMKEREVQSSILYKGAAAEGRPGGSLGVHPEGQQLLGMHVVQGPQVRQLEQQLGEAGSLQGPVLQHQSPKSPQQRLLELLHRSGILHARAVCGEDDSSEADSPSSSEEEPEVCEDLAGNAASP
# T1 sequence (P10828 whole entry): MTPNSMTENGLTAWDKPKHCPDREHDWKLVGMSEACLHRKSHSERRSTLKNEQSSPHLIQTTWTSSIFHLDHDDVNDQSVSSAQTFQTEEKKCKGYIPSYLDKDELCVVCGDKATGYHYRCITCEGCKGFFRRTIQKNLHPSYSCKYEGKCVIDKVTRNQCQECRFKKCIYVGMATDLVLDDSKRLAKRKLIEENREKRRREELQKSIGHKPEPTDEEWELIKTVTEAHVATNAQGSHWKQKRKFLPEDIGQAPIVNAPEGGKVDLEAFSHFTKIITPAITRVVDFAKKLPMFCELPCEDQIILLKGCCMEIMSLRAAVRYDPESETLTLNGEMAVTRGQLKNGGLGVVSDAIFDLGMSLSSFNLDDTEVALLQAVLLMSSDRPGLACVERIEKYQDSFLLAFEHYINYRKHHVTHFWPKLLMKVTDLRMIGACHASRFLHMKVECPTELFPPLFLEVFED
# Mus musculus [1] = experiment: Increase in heart weight in C57BL/6J mouse at 0.1 mg/kg, po after 11 days; type: functional
# How it was run: (§1)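 C57BL/6J mice, 10-12 per group, dosed orally by gavage once daily for 11 days in solutol/ethanol/water 10:10:80. Doses were 0.1, 0.3 and 3.0 mg/kg, given as the ethyl ester. At study end, heart rate was measured by non-invasive tail cuff, then the animals were sacrificed and hearts weighed. Heart weight change is expressed versus control.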
# Mus musculus [2] = experiment: Reduction in serum cholesterol in NMIR mouse at 1.0 mg/ kg, po after 7 days; type: functional; parameters: scale not given: the % may be the effect or the level left
# How it was run: (§2)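 At study end, blood was taken retro-orbitally. Serum cholesterol (and triglycerides) were measured enzymatically with commercial kits on an autoanalyzer. Reduction is expressed as percent versus the control group.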
# Mus musculus [3] = experiment: Increase in heart weight in C57BL/6J mouse at 3.0 mg/kg, po after 11 days; type: functional; how it was run: as §1
# Mus musculus [4] = experiment: Increase in heart weight in C57BL/6J mouse at 0.3 mg/kg, po after 11 days; type: functional; how it was run: as §1
# Mus musculus [5] = experiment: Reduction in serum cholesterol in NMIR mouse at 3.0 mg/ kg, po after 7 days; type: functional; parameters: scale not given: the % may be the effect or the level left; how it was run: as §2
# Mus musculus [6] = experiment: Reduction in serum cholesterol in NMIR mouse at 0.1 mg/kg, po after 7 days; type: functional; parameters: scale not given: the % may be the effect or the level left; how it was run: as §2
# Mus musculus [7] = experiment: Reduction in serum cholesterol in NMIR mouse at 0.3 mg/ kg, po after 7 days; type: functional; parameters: scale not given: the % may be the effect or the level left; how it was run: as §2
Structure (SMILES),EC50 (Thyroid hormone receptor),other results
CC(C)c1cc(Oc2c(C(C)C)cc(CC3SC(=O)NC3=O)cc2C(C)C)ccc1O (centres undefined),70 nM,–
CC(C)c1cc(Oc2ccc3oc(C(=O)O)cc3c2)ccc1O,1000 nM,–
O=C(O)c1cc2c(Br)c(Oc3ccc(O)c(C(=O)c4ccc(F)cc4)c3)c(Br)cc2o1,210 nM,–
Cc1cc2oc(C(=O)O)cc2c(C)c1Oc1ccc(O)c(C(C)C)c1,110 nM,–
Cc1ccc(CC2CC(=O)NC(=O)S2)c(C)c1Oc1ccc(O)c(C(C)C)c1 (centres undefined),0.06 nM,–
Cc1cc2c(CC(=O)O)coc2c(C)c1Oc1ccc(O)cc1,1000 nM,–

# Second part, led by results:
EC50 (Thyroid hormone receptor),Structure (SMILES),other results
1000 nM,COc1ccc(Oc2c(Br)cc3oc(C(=O)O)cc3c2Br)cc1C(C)C,–
22 nM,O=C(O)c1cc2c(Br)c(Oc3ccc(O)c(C(O)c4ccc(F)cc4)c3)c(Br)cc2o1 (centres undefined),–
0.08 nM,Cc1cc(CC2SC(=O)NC2=O)cc(C)c1Oc1ccc(O)c(C(C)C)c1 (centres undefined),–
5.1 nM,Cc1cc2c(c(C)c1Oc1ccc(O)c(C(C)C)c1)CC(CC(=O)O)O2 (centres undefined),–
0.3 nM,Cc1cc2c(CC(=O)O)coc2c(C)c1Oc1ccc(O)c(C(C)C)c1,Activity (Mus musculus [1]): 12%; Activity (Mus musculus [2]): 39%; Activity (Mus musculus [3]): 27%; Activity (Mus musculus [4]): 17%; Activity (Mus musculus [5]): 41%; Activity (Mus musculus [6]): 32%; Activity (Mus musculus [7]): 34%
7 nM,CC(C)c1cc(Oc2c(Br)cc3oc(C(=O)O)cc3c2Br)ccc1O,–
